Measured values published in ChEMBL document CHEMBL1134949, “New irreversible adenosine A(1) antagonists based on FSCPX” (Bioorg Med Chem Lett, 2002).
“And” between values parts separate entries of the source, which are not always exact repeats. Equal entries are not always repeated.

What was measured:
[1] = Inhibitory concentration against [3H]DPCPX binding to Adenosine A1 receptor from DDT1 MF2 cells
[2] = Equilibrium dissociation constant for [3H]DPCPX binding to Adenosine A1 receptor from DDT1 MF2 cell membranes
[3] = biological target: T1, Adenosine receptor A1 (Homo sapiens) (UniProt P30542); assay: Percentage loss of [3H]DPCPX binding to Adenosine A1 receptor in the presence of Xanthine derivative at 100 nM from DDT1 MF2 cells; type: cell-based
T1 sequence (whole entry): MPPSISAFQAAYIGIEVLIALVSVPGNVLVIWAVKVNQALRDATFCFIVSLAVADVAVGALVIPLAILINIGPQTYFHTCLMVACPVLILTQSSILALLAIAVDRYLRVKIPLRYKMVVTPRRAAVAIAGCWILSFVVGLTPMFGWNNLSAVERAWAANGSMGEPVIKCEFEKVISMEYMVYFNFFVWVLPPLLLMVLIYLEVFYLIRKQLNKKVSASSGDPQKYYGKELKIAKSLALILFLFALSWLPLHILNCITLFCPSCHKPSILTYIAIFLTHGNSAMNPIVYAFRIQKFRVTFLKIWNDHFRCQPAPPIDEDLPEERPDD
How it was run: (§1)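 DDT1 MF-2 cells preincubated with or without antagonist (5 or 100 nM) for 30 min at 30 °C, then 10 cell wash cycles to remove unbound ligand. Membranes then prepared and assayed for [3H]DPCPX Bmax and KD. Receptor loss is the reduction in Bmax versus control. Mean ± SE, n = 3-6.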

[4] = biological target: T1, Adenosine receptor A1 (Homo sapiens); assay: Percentage loss of [3H]-DPCPX binding to Adenosine A1 receptor in the presence of Xanthine derivative at 5 nM from DDT1 MF2 cells; type: cell-based
How it was run: as §1

Structure (SMILES) | IC50 [1] | Kd [2] | Loss [3] | Loss [4]
CCCn1c(=O)c2nc(C3CCCC3)[nH]c2n(CCCNC(=O)c2ccc(S(=O)(=O)F)cc2)c1=O | 21000 pM | 360 pM and 310 pM |  | 
CCCn1c(=O)c2nc(C3CCCCC3)[nH]c2n(CCCCC(=O)c2ccc(S(=O)(=O)F)cc2)c1=O |  |  | 78% | 56%
CCCn1c(=O)c2nc(C3CCCC3)[nH]c2n(CCCCC(=O)c2ccc(S(=O)(=O)F)cc2)c1=O |  |  | 73% | 51%
CCCn1c(=O)c2nc(C3CC4CCC3C4)[nH]c2n(CCCCC(=O)c2ccc(S(=O)(=O)F)cc2)c1=O (stereo not drawn) |  |  | 81% | 50%
